Results from ChEMBL document CHEMBL1955723, “Discovery and synthesis of namalide reveals a new anabaenopeptin scaffold and peptidase inhibitor” (J Med Chem, 2012).
pIC50: −log10 of the molar value. The source made the active and inactive calls. The calls are words filed in the database; no cut-off is given here.

How the values were obtained:
[1] = target: T1, Carboxypeptidase B2 (Homo sapiens) (UniProt Q96IY4); assay: Inhibition of carboxypeptidase U at 60 ug/mL
T1 sequence (whole entry): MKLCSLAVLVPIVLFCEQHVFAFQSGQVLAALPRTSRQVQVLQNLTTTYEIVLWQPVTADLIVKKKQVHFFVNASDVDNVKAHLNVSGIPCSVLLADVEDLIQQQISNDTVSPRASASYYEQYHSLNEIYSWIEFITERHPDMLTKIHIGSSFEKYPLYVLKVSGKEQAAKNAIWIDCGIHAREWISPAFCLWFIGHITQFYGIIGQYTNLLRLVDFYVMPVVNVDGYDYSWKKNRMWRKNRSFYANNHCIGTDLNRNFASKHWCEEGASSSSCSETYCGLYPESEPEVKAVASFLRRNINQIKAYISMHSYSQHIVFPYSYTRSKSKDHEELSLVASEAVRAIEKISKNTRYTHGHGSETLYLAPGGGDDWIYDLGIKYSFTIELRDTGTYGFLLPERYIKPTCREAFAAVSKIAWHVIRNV
In short: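 CPU (activated TAFI) assayed with a commercial TAFIa kit per manufacturer's instructions, run like the CPA/chymotrypsin assays; compounds tested up to 60 μg/mL.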

[2] = Inhibition of alpha chymotrypsin using N-benzoyl-L-tyrosine ethyl ester as substrate at 60 ug/mL after 5 mins by colorimetry
In short: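 α-Chymotrypsin, 1 U, 25 °C, in a 10 mm quartz cuvette, 200 μL final; inhibitor from DMSO (typically 1 mM stock, 10 μL) or DMSO alone. Absorbance read at 256 nm after 5 min incubation; tested up to 60 μg/mL.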

[3] = target: T2, Carboxypeptidase A1 (Bos taurus) (UniProt P00730); assay: Inhibition of bovine pancreas carboxypeptidase A using N-(4-methoxyphenylazoformyl)-phenylalanine as substrate at 30 uM after 5 mins by colorimetry
T2 sequence (whole entry): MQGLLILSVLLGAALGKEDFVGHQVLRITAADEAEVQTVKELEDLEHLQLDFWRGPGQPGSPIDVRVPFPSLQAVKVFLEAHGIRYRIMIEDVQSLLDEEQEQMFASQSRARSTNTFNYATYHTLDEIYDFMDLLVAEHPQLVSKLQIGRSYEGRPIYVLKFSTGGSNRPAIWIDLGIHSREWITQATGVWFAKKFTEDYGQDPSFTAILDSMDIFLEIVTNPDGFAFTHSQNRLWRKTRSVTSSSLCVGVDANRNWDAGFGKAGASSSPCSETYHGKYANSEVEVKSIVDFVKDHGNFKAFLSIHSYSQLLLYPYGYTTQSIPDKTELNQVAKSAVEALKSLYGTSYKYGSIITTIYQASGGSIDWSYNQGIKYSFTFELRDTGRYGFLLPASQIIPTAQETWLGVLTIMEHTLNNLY

[4] = Solubility of the compound; assay type: physicochemical
[5] = target: T3, Carboxypeptidase A1 (Bos taurus, UniProt P00730); assay: Inhibition of bovine pancreas carboxypeptidase A using N-(4-methoxyphenylazoformyl)-phenylalanine as substrate after 5 mins by colorimetry
T3 sequence (P00730 whole entry): T2 sequence (whole entry)
In short: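 Bovine pancreas CPA, 1 U, 25 °C, 200 μL final; inhibitor added from DMSO (typically 1 mM stock, 10 μL) or DMSO alone. Absorbance at 350 nm after 5 min. Curves fitted to %inhibition=[…].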

| Structure (SMILES) | inhibition [1] | inhibition [2] | inhibition [3] | solubility [4] | pIC50 [5] |
| --- | --- | --- | --- | --- | --- |
| CC[C@H](C)[C@@H]1NC(=O)[C@@H](NC(=O)N[C@@H](Cc2ccccc2)C(=O)O)CCCCNC(=O)[C@H](Cc2ccccc2)NC1=O | inactive | inactive | inactive | – | – |
| CC[C@@H](C)[C@@H]1NC(=O)[C@H](NC(=O)N[C@@H](Cc2ccccc2)C(=O)O)CCCCNC(=O)[C@H](Cc2ccccc2)NC1=O | – | – | inactive | Insoluble | – |
| CC[C@H](C)[C@@H]1NC(=O)[C@H](NC(=O)N[C@@H](Cc2ccccc2)C(=O)O)CCCCNC(=O)[C@H](Cc2ccccc2)NC(=O)[C@H]([C@@H](C)CC)NC(=O)[C@H](NC(=O)N[C@@H](Cc2ccccc2)C(=O)O)CCCCNC(=O)[C@H](Cc2ccccc2)NC1=O | – | – | inactive | – | – |
| CC[C@H](C)[C@@H]1NC(=O)[C@H](N)CCCCNC(=O)[C@H](Cc2ccccc2)NC1=O | inactive | inactive | inactive | – | – |
| CC[C@H](C)[C@@H]1NC(=O)[C@H](NC(=O)N[C@@H](Cc2ccccc2)C(=O)O)CCCCNC(=O)[C@H](Cc2ccccc2)NC1=O [NAMALIDE] | inactive | inactive | – | – | 6.60 |
| CC[C@H](C)[C@H](NC(=O)[C@@H](CCCCN)NC(=O)N[C@@H](Cc1ccccc1)C(=O)O)C(=O)N[C@@H](Cc1ccccc1)C(N)=O | inactive | inactive | – | – | 5.35 |
